In ChEMBL document CHEMBL4270599, “Synthesis of a 3'-C-ethynyl-β-d-ribofuranose purine nucleoside library: Discovery of C7-deazapurine analogs as potent antiproliferative nucleosides” (Eur J Med Chem, 2018):

How the values were obtained:
[1] = Cytotoxicity against HELF cells assessed as alteration of cell morphology by microscopic analysis; format: cell-based; settings: human
Summary of the method: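 Uninfected Hel fibroblast cultures exposed to compound alongside antiviral assays. Minimal cytotoxic concentration (MCC) is the concentration giving microscopically visible alteration of normal cell morphology.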

Human betaherpesvirus 5 [2] = experiment: Antiviral activity against Human cytomegalovirus AD169 strain infected in HELF cells assessed as inhibition of virus-induced cytopathogenicity; format: functional, organism-based; settings: Human betaherpesvirus 5, AD169, HELF
Summary of the method: (§1)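 Confluent human embryonic lung fibroblasts in 96-well plates inoculated with 100 CCID₅₀ HCMV. Residual virus removed after 1–2 h, then cultures incubated with varying compound concentrations. Cytopathicity scored once complete in untreated infected controls. EC₅₀ is the concentration reducing virus-induced cytopathicity by 50%.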

Human alphaherpesvirus 1 [3] = experiment: Antiviral activity against Human herpesvirus 1 KOS strain infected in HELF cells assessed as inhibition of virus-induced cytopathogenicity; format: functional, organism-based; settings: Human alphaherpesvirus 1, KOS
Summary of the method: (§2)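 Confluent human embryonic lung fibroblast monolayers in 96-well plates were infected with 100 CCID50 of virus or, for VZV, 20 PFU, in the presence of varying compound concentrations. For HCMV/VZV-type assays, residual virus was removed after 1–2 h before compound addition. Cytopathicity or plaque formation was scored once complete in untreated infected controls. Highest concentration tested was 100 μM.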

Human alphaherpesvirus 3 [4] = experiment: Antiviral activity against thymidine kinase-deficient Varicella Zoster virus Oka strain infected in HELF cells assessed as inhibition of virus-induced plaque formation; format: functional, organism-based; settings: Human alphaherpesvirus 3, strain Oka vaccine; summary of the method: as §2
Human betaherpesvirus 5 [5] = experiment: Antiviral activity against Human cytomegalovirus Davis strain infected in HELF cells assessed as inhibition of virus-induced cytopathogenicity; format: functional, organism-based; settings: Human betaherpesvirus 5, Davis; summary of the method: as §1
[6] = Cytotoxicity against HELF cells after by Coulter counter method; format: cell-based; settings: human
Summary of the method: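 Hel fibroblast proliferation measured by Coulter Counter cell count in presence of compound. CC₅₀ is the concentration (μM) reducing cell proliferation by 50%.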

L1210 = experiment: Antiproliferative activity against mouse L1210 cells after 48 hrs by Coulter counter method; format: functional, cell-based; settings: L1210, 48 h
Summary of the method: (§3)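 Cell count assay in 96-well microtiter plates; (5–7.5) × 10⁴ tumor cells per well plus test compound. Cells proliferated at 37 °C in humidified CO₂-controlled atmosphere, 48 h for murine leukemia L1210, 72 h for human lymphocytic CEM and cervix carcinoma HeLa. Counted by Coulter counter; IC₅₀ is the concentration that inhibits proliferation by 50%.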

HeLa = experiment: Antiproliferative activity against human HeLa cells after 72 hrs by Coulter counter method; format: functional, cell-based; summary of the method: as §3
Human alphaherpesvirus 3 [7] = experiment: Antiviral activity against thymidine kinase-deficient Varicella Zoster virus 07-1 strain infected in HELF cells assessed as inhibition of virus-induced plaque formation; format: functional, organism-based; settings: Human alphaherpesvirus 3, 07-1, HELF; summary of the method: as §2
Human alphaherpesvirus 1 [8] = experiment: Antiviral activity against thymidine kinase-deficient acyclovir-resistant Human herpesvirus 1 KOS strain infected in HELF cells assessed as inhibition of virus-induced cytopathogenicity; format: functional, organism-based; settings: Human alphaherpesvirus 1, KOS; summary of the method: as §2
CCRF-CEM = experiment: Antiproliferative activity against human CEM cells after 72 hrs by Coulter counter method; format: functional, cell-based; summary of the method: as §3
Human alphaherpesvirus 2 = experiment: Antiviral activity against Human herpesvirus 2 G strain infected in HELF cells assessed as inhibition of virus-induced cytopathogenicity; format: functional, organism-based; settings: Human alphaherpesvirus 2, strain G
Summary of the method: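 Confluent Hel fibroblast cultures in 96-well plates inoculated with 100 CCID₅₀ virus in presence of varying compound concentrations. Cytopathicity recorded once complete in untreated virus-infected controls. EC₅₀ is the concentration reducing virus-induced cytopathogenicity by 50%; compounds tested up to 100 μM.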

SMILES | MCC [1] [µM] | EC50 (Human betaherpesvirus 5 [2]) [µM] | EC50 (Human alphaherpesvirus 1 [3]) [µM] | EC50 (Human alphaherpesvirus 3 [4]) [µM] | EC50 (Human betaherpesvirus 5 [5]) [µM] | CC50 [6] [µM] | IC50 (L1210) [µM] | IC50 (HeLa) [µM] | EC50 (Human alphaherpesvirus 3 [7]) [µM] | EC50 (Human alphaherpesvirus 1 [8]) [µM] | IC50 (CCRF-CEM) [µM] | EC50 (Human alphaherpesvirus 2) [µM]
C#C[C@@]1(O)[C@@H](CO)O[C@@H](n2cc(I)c3c(Cl)ccnc32)[C@@H]1O | 20 to 100 | 2.31 | > 100 | 9.82 | 0.66 | 0.16 | 20 | 1.1 | 8.26 | > 100 | 0.26 | > 100
Nc1nc2c(ncn2COCCO)c(=O)[nH]1 [ACYCLOVIR] | 250 to 440 |  |  |  |  | > 440 |  |  |  |  |  | 
C#C[C@@]1(O)[C@@H](CO)O[C@@H](n2cnc3c(-c4ccc(C)cc4)ncnc32)[C@@H]1O |  |  |  |  |  |  | 205 | > 250 |  |  | 154 | 
Nc1nc2c(ncn2COC(CO)CO)c(=O)[nH]1 [GANCICLOVIR] | 100 to 350 |  |  |  |  |  |  |  |  |  |  | 
CC[C@@]1(O)[C@@H](CO)O[C@@H](n2cc(Cl)c3c(N)ncnc32)[C@@H]1O | 4 to 20 | 1.79 | 2.1 | 1.71 | > 4 | 3.41 | 1.2 | 4.4 | 3.74 | 1.27 | 2.6 | 0.63
C#C[C@@]1(O)[C@@H](CO)O[C@@H](n2cc(-c3ccco3)c3c(N)ncnc32)[C@@H]1O |  |  |  |  |  |  | 30 | 14 |  |  | 17 | 
C#C[C@@]1(O)[C@@H](CO)O[C@@H](n2cnc3c(-c4ccc(Cl)cc4)ncnc32)[C@@H]1O |  |  |  |  |  |  | 225 | 170 |  |  | 124 | 
C#C[C@@]1(O)[C@@H](CO)O[C@@H](n2cc(C(F)(F)F)c3c(N)ncnc32)[C@@H]1O |  |  |  |  |  |  | 0.11 | 0.75 |  |  | 0.36 | 
C#C[C@@]1(O)[C@@H](CO)O[C@@H](n2cnc3c(-c4ccc(OC)cc4)ncnc32)[C@@H]1O |  |  |  |  |  |  | > 250 | > 250 |  |  | > 250 | 
C#C[C@@]1(O)[C@@H](CO)O[C@@H](n2c(C(F)(F)F)cc3c(N)ncnc32)[C@@H]1O |  |  |  |  |  |  | > 250 | > 250 |  |  | > 250 | 
